# Key:
# L1210 [1] = experiment: Inhibition of L1210 cell proliferation in cytotoxic assay; assay type: functional, cell-based; details: Mus musculus
# Method in brief: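 Murine L1210 leukaemia cells (nonadherent, exponential growth) in RPMI 1640 with 10% FCS, 2 mM glutamine, 10 mM HEPES pH 7.4; 48 h exposure to serial dilutions (compounds from 5 mM DMSO stock diluted in water). MTT added for 4 h at 37 °C, formazan dissolved in DMSO, OD 540 nm; IC50 by linear regression on linear part of dose–response; triplicate.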
# [2] = molecular target: DNA topoisomerase 2-alpha (Homo sapiens) (UniProt P11388); experiment: Inhibition of human DNA topoisomerase II alpha as percent linear DNA after treatment with 20 uM
# L1210 [3] = experiment: Percentage of L1210 cells in the G2M phase after treatment with compound at 1 uM concentration expressed as cell cycle effect; assay type: functional, Mus musculus
# Method in brief: (§1)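 L1210 cells at 2.5×10^5 cells/mL exposed 21 h to the compound; fixed in 70% ethanol, stained 30 min at 20 °C in D-PBS with 100 µg/mL RNase A and 25 µg/mL propidium iodide; 10^4 cells per sample by flow cytometry; value is % of cells in G2M.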
# Mus musculus [4] = species on record: Mus musculus; experiment: Percent median survival time to that of control in mice on day 1; assay type: functional
# Method in brief: (§2)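 B6D2F1 mice inoculated ip with 10^6 P388 cells (day 0), single iv dose on day 1. MTD = highest dose without toxic death and/or >20% weight loss. T/C (%) = median survival time treated/control ×100.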
# A549 = experiment: Maximum tolerated dose after treatment on days 14, 21, and 28 against human A549 non-small-cell lung carcinoma
# Mus musculus [5] = species on record: Mus musculus; experiment: Percent median survival time to that of control in mice on days 14,21 and 28; assay type: functional
# Method in brief: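 BALB/c nude mice given 10^6 A549 cells orthotopically into left pleural space under anaesthesia; iv treatment on days 14, 21 and 28 after implantation. MTD = dose without toxic death and/or >20% weight loss; T/C (%) = median survival time treated/control ×100.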
# P388 = experiment: Maximum tolerated dose value on day 1 against mouse P388 leukemia cells; assay type: functional; method in brief: as §2
# L1210 [6] = experiment: Percentage of L1210 cells in the G2M phase after treatment with compound at 2.5 uM concentration expressed as cell cycle effect; assay type: functional, Mus musculus; method in brief: as §1
# L1210 [7] = experiment: Percentage of L1210 cells in the G2M phase after treatment with compound at 25 uM concentration expressed as cell cycle effect; assay type: functional, Mus musculus; method in brief: as §1
# L1210 [8] = experiment: Percentage of L1210 cells in the G2M phase after treatment with compound at 0.1 uM concentration expressed as cell cycle effect; assay type: functional, Mus musculus; method in brief: as §1
# L1210 [9] = experiment: Percentage of L1210 cells in the G2M phase after treatment with compound at 10 uM concentration expressed as cell cycle effect; assay type: functional, Mus musculus; method in brief: as §1
# Sequence of DNA topoisomerase 2-alpha (Homo sapiens) (P11388 whole entry): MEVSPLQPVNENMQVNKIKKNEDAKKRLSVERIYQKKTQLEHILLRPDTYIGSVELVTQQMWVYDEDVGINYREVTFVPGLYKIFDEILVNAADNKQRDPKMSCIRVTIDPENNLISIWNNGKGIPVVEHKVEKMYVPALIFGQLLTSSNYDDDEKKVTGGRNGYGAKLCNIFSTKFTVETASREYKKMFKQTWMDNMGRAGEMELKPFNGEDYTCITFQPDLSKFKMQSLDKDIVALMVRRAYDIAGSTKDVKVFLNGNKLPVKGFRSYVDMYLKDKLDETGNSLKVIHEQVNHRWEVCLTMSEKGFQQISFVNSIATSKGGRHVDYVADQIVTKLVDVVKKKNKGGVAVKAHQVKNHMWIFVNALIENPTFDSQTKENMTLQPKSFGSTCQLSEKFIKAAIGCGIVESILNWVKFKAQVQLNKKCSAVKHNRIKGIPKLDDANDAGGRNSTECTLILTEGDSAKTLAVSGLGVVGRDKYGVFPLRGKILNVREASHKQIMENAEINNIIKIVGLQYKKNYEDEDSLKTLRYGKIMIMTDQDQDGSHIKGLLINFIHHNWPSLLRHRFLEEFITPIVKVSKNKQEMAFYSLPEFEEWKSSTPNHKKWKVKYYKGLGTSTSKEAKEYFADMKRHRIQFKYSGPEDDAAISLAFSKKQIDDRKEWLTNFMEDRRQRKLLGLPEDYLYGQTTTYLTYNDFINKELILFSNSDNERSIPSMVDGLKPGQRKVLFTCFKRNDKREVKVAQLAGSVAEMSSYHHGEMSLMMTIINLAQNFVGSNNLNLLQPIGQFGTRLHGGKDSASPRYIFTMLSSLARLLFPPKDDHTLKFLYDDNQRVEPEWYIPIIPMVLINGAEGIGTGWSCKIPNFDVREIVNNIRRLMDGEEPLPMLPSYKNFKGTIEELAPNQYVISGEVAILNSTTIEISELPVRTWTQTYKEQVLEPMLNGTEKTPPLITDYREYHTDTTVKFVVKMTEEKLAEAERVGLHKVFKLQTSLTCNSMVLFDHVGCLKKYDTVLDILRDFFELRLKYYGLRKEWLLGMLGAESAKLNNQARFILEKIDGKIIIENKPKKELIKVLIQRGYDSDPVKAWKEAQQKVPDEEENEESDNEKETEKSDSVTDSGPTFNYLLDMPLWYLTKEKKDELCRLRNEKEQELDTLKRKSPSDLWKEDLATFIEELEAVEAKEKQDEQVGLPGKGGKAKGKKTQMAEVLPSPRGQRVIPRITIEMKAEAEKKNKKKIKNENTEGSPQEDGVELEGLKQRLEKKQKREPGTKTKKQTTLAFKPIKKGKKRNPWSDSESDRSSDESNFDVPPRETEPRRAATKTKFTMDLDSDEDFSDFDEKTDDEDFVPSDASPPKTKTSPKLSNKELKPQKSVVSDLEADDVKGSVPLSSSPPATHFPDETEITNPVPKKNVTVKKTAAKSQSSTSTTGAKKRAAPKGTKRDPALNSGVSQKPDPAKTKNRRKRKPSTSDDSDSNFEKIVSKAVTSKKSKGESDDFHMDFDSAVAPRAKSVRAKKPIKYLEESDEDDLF
Compound,IC50 (L1210 [1]) [µM],percent linear DNA [2] [%],other results
COc1cc([C@@H]2c3cc4c(cc3[C@@H](OC(=O)NCCCN(C)C)C3COC(=O)[C@@H]32)OCO4)cc(OC)c1O (stereo not given in full),0.34,58,Activity (L1210 [3]): 72%
COc1cc([C@@H]2c3cc4c(cc3[C@@H](OC(=O)NCCN(C)C)[C@H]3C(=O)OC[C@H]23)OCO4)cc(OC)c1O,0.088,64,T/C (Mus musculus [4]): 214%; MTD (A549): 6.25 mg/kg; T/C (Mus musculus [5]): 152%; MTD (P388): 12.5 mg/kg; Activity (L1210 [3]): 83%
COc1cc([C@@H]2c3cc4c(cc3[C@@H](OCNCCN(C)C)C3COC(=O)[C@@H]32)OCO4)cc(OC)c1O (stereo not given in full),27.9,–,–
COc1cc([C@@H]2c3cc4c(cc3[C@@H](OC(=O)N(C)CCN(C)C)C3COC(=O)[C@@H]32)OCO4)cc(OC)c1O (stereo not given in full),1.7,27,T/C (Mus musculus [4]): 182%; Activity (L1210 [6]): 77%; MTD (A549): 25 mg/kg; T/C (Mus musculus [5]): 102%; MTD (P388): 50 mg/kg
COc1cc([C@@H]2c3cc4c(cc3[C@@H](OC(=O)N(C)CCN(C)C)[C@H]3C(=O)OC[C@H]23)OCO4)cc(OC)c1O,5.2,0,Activity (L1210 [7]): 77%
COc1cc([C@@H]2c3cc4c(cc3[C@@H](OC(=O)NCCCN)C3COC(=O)[C@@H]32)OCO4)cc(OC)c1O (stereo not given in full),1.3,38,–
COc1cc([C@@H]2c3cc4c(cc3[C@@H](OC(=O)N(C)CCCN)C3COC(=O)[C@@H]32)OCO4)cc(OC)c1O (stereo not given in full),0.24,8,–
COc1cc([C@@H]2c3cc4c(cc3[C@@H](OC(=O)N(C)CCCN(C)C)[C@H]3C(=O)OC[C@H]23)OCO4)cc(OC)c1O,21,0,–
COc1cc([C@@H]2c3cc4c(cc3[C@@H](OC(=O)NCCN(C)C)C3COC(=O)[C@@H]32)OCO4)cc(OC)c1O (stereo not given in full),0.038,56,Activity (L1210 [8]): 67%; T/C (Mus musculus [4]): 192%; MTD (A549): 6.25 mg/kg; T/C (Mus musculus [5]): 151%; MTD (P388): 6.25 mg/kg
COc1cc([C@@H]2c3cc4c(cc3[C@@H](CCN(C)CCN(C)C)C3COC(=O)[C@@H]32)OCO4)cc(OC)c1O (stereo not given in full),0.6,57,Activity (L1210 [6]): 75%
COc1cc([C@@H]2c3cc4c(cc3[C@@H](OC(=O)NCCCN(C)C)[C@H]3C(=O)OC[C@H]23)OCO4)cc(OC)c1O,1.4,0,Activity (L1210 [9]): 65%
COc1cc([C@@H]2c3cc4c(cc3[C@@H](O[C@@H]3O[C@@H]5CO[C@@H](C)O[C@H]5[C@H](O)[C@H]3O)[C@H]3COC(=O)[C@H]23)OCO4)cc(OC)c1O [ETOPOSIDE],–,50,T/C (Mus musculus [4]): 233%; Activity (L1210 [6]): 76%; MTD (A549): 70 mg/kg; T/C (Mus musculus [5]): 131%; MTD (P388): 100 mg/kg
COc1cc([C@@H]2c3cc4c(cc3[C@@H](OC(=O)NCCCN)[C@H]3C(=O)OC[C@H]23)OCO4)cc(OC)c1O,4.3,0,–
COc1cc([C@@H]2c3cc4c(cc3[C@@H](OC(=O)N(C)CCCN(C)C)C3COC(=O)[C@@H]32)OCO4)cc(OC)c1O (stereo not given in full),0.96,17,–
